Each molecule was assayed on Trypanosoma brucei brucei (assay: Antitrypanosomal activity against Trypanosoma brucei brucei 427 after 48 hrs by alamar blue assay). Conditions: Trypanosoma brucei, 427, 48 h; read-out: EC50.
Format: functional, organism-based

| Compound | EC50 |
| --- | --- |
| CCCCCOc1ccc(CC/C=C/C(=O)CCc2ccc(OCCCCC)c(OC)c2)cc1OC | 1.1 µM |
| COc1cc(/C=C/C(=O)CC(=O)/C=C/c2ccc(OC(C)=O)cc2)ccc1OC(C)=O | 1.5 µM |
| COc1cc(/C=C/C(=O)CC(=O)/C=C/c2ccc(OCCO)c(OC)c2)ccc1OCCO | 1.8 µM |
| O=C(/C=C/c1ccc(O)cc1)CC(=O)/C=C/c1ccc(OC(=O)c2ccccc2)cc1 | 4.1 µM |
| COc1cc(CCC(=O)CC(=O)CCc2ccc(O)c(O)c2)ccc1O | 0.5 µM |
| COc1cc(/C=C/C(=O)CC(=O)/C=C/c2cc(OC)c(O)c([N+](=O)[O-])c2)ccc1O | 15 µM |
| O=C(/C=C/c1ccc(O)c(O)c1)CC(=O)/C=C/c1ccc(O)c(O)c1 | 1.8 µM |
| O=C(CCc1ccc(O)c(O)c1)CC(=O)CCc1ccc(O)c(O)c1 [DIDEMETHYLTETRAHYDROCURCUMIN] | 1.9 µM |
| COc1cc(/C=C/C(=O)CC(=O)/C=C/c2ccc(OCC=C(C)C)cc2)ccc1OCC=C(C)C | 1.9 µM |
| COc1cc(CCC(=O)CC(=O)CCc2ccc(O)c(OC)c2)ccc1O [TETRAHYDROCURCUMIN] | 21 µM |
| CCCOc1ccc(/C=C/C(=O)CC(=O)/C=C/c2ccc(OCCC)c(OC)c2)cc1OC | 1.3 µM |
| COc1cc(/C=C/C(=O)CC(=O)/C=C/c2ccc(OCCO)cc2)ccc1O | 0.7 µM |
| COc1cc(CCC(=O)CC(=O)CCc2ccc(O)cc2)ccc1O [TETRAHYDRODEMETHOXYCURCUMIN] | 22 µM |
| O=C(/C=C/CCc1ccc(O)c(O)c1)CCc1ccc(O)c(O)c1 [DEHYDROHIRSUTANONOL] | 2.5 µM |

Each molecule was assayed on Leishmania mexicana (assay: Antileishmanial activity against Leishmania mexicana MNYC/BZ/62/M379 amastigotes after 48 hrs by alamar blue assay). Conditions: Leishmania mexicana, MNYC/BZ/62/M379, 48 h; read-out: EC50.
Format: functional, organism-based
Procedure, shortened: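 Axenic L. mexicana MNYC/BZ/62/M379 amastigotes kept at 33 °C under CO2 in Schneider's Drosophila medium with 20% FBS and 0.3% gentamycin. Alamar Blue fluorescence read-out.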

| Compound | EC50 |
| --- | --- |
| CCCCCOc1ccc(CC/C=C/C(=O)CCc2ccc(OCCCCC)c(OC)c2)cc1OC | 53 µM |
| COc1cc(/C=C/C(=O)CC(=O)/C=C/c2ccc(OC(C)=O)cc2)ccc1OC(C)=O | 43 µM |
| COc1cc(/C=C/C(=O)CC(=O)/C=C/c2ccc(OCCO)c(OC)c2)ccc1OCCO | 37 µM |
| COc1ccc(CCC(=O)CC(O)CCc2ccc(OC)c(OC)c2)cc1OC (stereo not drawn) | > 100 µM |
| O=C(/C=C/c1ccc(O)cc1)CC(=O)/C=C/c1ccc(OC(=O)c2ccccc2)cc1 | > 100 µM |
| COc1cc(CCC(=O)CC(=O)CCc2ccc(O)c(O)c2)ccc1O | 16 µM |
| COc1cc(/C=C/C(=O)CC(=O)/C=C/c2cc(OC)c(O)c([N+](=O)[O-])c2)ccc1O | 14 µM |
| O=C(/C=C/c1ccc(O)c(O)c1)CC(=O)/C=C/c1ccc(O)c(O)c1 | 12 µM |
| N=C(N)c1ccc(OCCCCCOc2ccc(C(=N)N)cc2)cc1 [PENTAMIDINE] | 16 µM |
| O=C(CCc1ccc(O)c(O)c1)CC(=O)CCc1ccc(O)c(O)c1 [DIDEMETHYLTETRAHYDROCURCUMIN] | 53 µM |
| COc1cc(/C=C/C(=O)CC(=O)/C=C/c2ccc(OCC=C(C)C)cc2)ccc1OCC=C(C)C | 27 µM |
| COc1cc(CCC(=O)CC(=O)CCc2ccc(O)c(OC)c2)ccc1O [TETRAHYDROCURCUMIN] | 43 µM |
| CCCOc1ccc(/C=C/C(=O)CC(=O)/C=C/c2ccc(OCCC)c(OC)c2)cc1OC | 34 µM |
| COc1cc(/C=C/C(=O)CC(=O)/C=C/c2ccc(OCCO)cc2)ccc1O | 32 µM |
| COc1cc(CCC(=O)CC(=O)CCc2ccc(O)cc2)ccc1O [TETRAHYDRODEMETHOXYCURCUMIN] | > 50 µM |
| O=C(/C=C/CCc1ccc(O)c(O)c1)CCc1ccc(O)c(O)c1 [DEHYDROHIRSUTANONOL] | 17 µM |

What follows are molecules tested on Trypanosoma brucei brucei (assay: Antitrypanosomal activity against diminazene-resistant Trypanosoma brucei brucei deltaTbat1-KO after 48 hrs by alamar blue assay). Conditions: not given.
Format: functional, organism-based

| Compound | EC50 |
| --- | --- |
| CCCCCOc1ccc(CC/C=C/C(=O)CCc2ccc(OCCCCC)c(OC)c2)cc1OC | 1.2 µM |
| COc1cc(/C=C/C(=O)CC(=O)/C=C/c2ccc(OC(C)=O)cc2)ccc1OC(C)=O | 2 µM |
| COc1cc(/C=C/C(=O)CC(=O)/C=C/c2ccc(OCCO)c(OC)c2)ccc1OCCO | 2.3 µM |
| O=C(/C=C/c1ccc(O)cc1)CC(=O)/C=C/c1ccc(OC(=O)c2ccccc2)cc1 | 10 µM |
| COc1cc(CCC(=O)CC(=O)CCc2ccc(O)c(O)c2)ccc1O | 0.52 µM |
| COc1cc(/C=C/C(=O)CC(=O)/C=C/c2cc(OC)c(O)c([N+](=O)[O-])c2)ccc1O | 18 µM |
| O=C(/C=C/c1ccc(O)c(O)c1)CC(=O)/C=C/c1ccc(O)c(O)c1 | 2.5 µM |
| O=C(CCc1ccc(O)c(O)c1)CC(=O)CCc1ccc(O)c(O)c1 [DIDEMETHYLTETRAHYDROCURCUMIN] | 1.5 µM |
| COc1cc(/C=C/C(=O)CC(=O)/C=C/c2ccc(OCC=C(C)C)cc2)ccc1OCC=C(C)C | 2.9 µM |
| COc1cc(CCC(=O)CC(=O)CCc2ccc(O)c(OC)c2)ccc1O [TETRAHYDROCURCUMIN] | 37 µM |
| CCCOc1ccc(/C=C/C(=O)CC(=O)/C=C/c2ccc(OCCC)c(OC)c2)cc1OC | 1.8 µM |
| COc1cc(/C=C/C(=O)CC(=O)/C=C/c2ccc(OCCO)cc2)ccc1O | 0.85 µM |
| COc1cc(CCC(=O)CC(=O)CCc2ccc(O)cc2)ccc1O [TETRAHYDRODEMETHOXYCURCUMIN] | 34 µM |
| O=C(/C=C/CCc1ccc(O)c(O)c1)CCc1ccc(O)c(O)c1 [DEHYDROHIRSUTANONOL] | 3.2 µM |

Each molecule was assayed on Trypanosoma brucei brucei (assay: Antitrypanosomal activity against multidrug-resistant Trypanosoma brucei brucei B48 after 48 hrs by alamar blue assay). Conditions: B48, 48 h.
Format: functional, organism-based

| Compound | EC50 |
| --- | --- |
| CCCCCOc1ccc(CC/C=C/C(=O)CCc2ccc(OCCCCC)c(OC)c2)cc1OC | 1.8 µM |
| COc1cc(/C=C/C(=O)CC(=O)/C=C/c2ccc(OC(C)=O)cc2)ccc1OC(C)=O | 0.92 µM |
| COc1cc(/C=C/C(=O)CC(=O)/C=C/c2ccc(OCCO)c(OC)c2)ccc1OCCO | 1.6 µM |
| O=C(/C=C/c1ccc(O)cc1)CC(=O)/C=C/c1ccc(OC(=O)c2ccccc2)cc1 | 12 µM |
| COc1cc(CCC(=O)CC(=O)CCc2ccc(O)c(O)c2)ccc1O | 0.43 µM |
| COc1cc(/C=C/C(=O)CC(=O)/C=C/c2cc(OC)c(O)c([N+](=O)[O-])c2)ccc1O | 25 µM |
| O=C(/C=C/c1ccc(O)c(O)c1)CC(=O)/C=C/c1ccc(O)c(O)c1 | 3.4 µM |
| N=C(N)c1ccc(OCCCCCOc2ccc(C(=N)N)cc2)cc1 [PENTAMIDINE] | 0.67 µM |
| O=C(CCc1ccc(O)c(O)c1)CC(=O)CCc1ccc(O)c(O)c1 [DIDEMETHYLTETRAHYDROCURCUMIN] | 1.7 µM |
| COc1cc(/C=C/C(=O)CC(=O)/C=C/c2ccc(OCC=C(C)C)cc2)ccc1OCC=C(C)C | 3.1 µM |
| COc1cc(CCC(=O)CC(=O)CCc2ccc(O)c(OC)c2)ccc1O [TETRAHYDROCURCUMIN] | 12 µM |
| CCCOc1ccc(/C=C/C(=O)CC(=O)/C=C/c2ccc(OCCC)c(OC)c2)cc1OC | 1.6 µM |
| COc1cc(/C=C/C(=O)CC(=O)/C=C/c2ccc(OCCO)cc2)ccc1O | 1.1 µM |
| COc1cc(CCC(=O)CC(=O)CCc2ccc(O)cc2)ccc1O [TETRAHYDRODEMETHOXYCURCUMIN] | 18 µM |

The molecules below were run on HEK293 (assay: Cytotoxicity against HEK293 cells after 16 hrs by alamar blue assay). Conditions: Homo sapiens, HEK293, 16 h; read-out: EC50.
Format: cell-based, Homo sapiens
Procedure, shortened: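 HEK293T cells grown in DMEM-based medium with 10% newborn bovine serum at 37 °C, 5% CO2. Doubling dilutions of compound added for 16 h, then resazurin added. Fluorescence read at emission 590 nm after a further 24 h.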

| Compound | EC50 |
| --- | --- |
| CCCCCOc1ccc(CC/C=C/C(=O)CCc2ccc(OCCCCC)c(OC)c2)cc1OC | 43 µM |
| COc1cc(/C=C/C(=O)CC(=O)/C=C/c2ccc(OC(C)=O)cc2)ccc1OC(C)=O | 49 µM |
| COc1cc(/C=C/C(=O)CC(=O)/C=C/c2ccc(OCCO)c(OC)c2)ccc1OCCO | 20 µM |
| COc1ccc(CCC(=O)CC(O)CCc2ccc(OC)c(OC)c2)cc1OC (stereo not drawn) | 370 µM |
| O=C(/C=C/c1ccc(O)cc1)CC(=O)/C=C/c1ccc(OC(=O)c2ccccc2)cc1 | 270 µM |
| COc1cc(CCC(=O)CC(=O)CCc2ccc(O)c(O)c2)ccc1O | 130 µM |
| COc1cc(/C=C/C(=O)CC(=O)/C=C/c2cc(OC)c(O)c([N+](=O)[O-])c2)ccc1O | 82 µM |
| O=C(/C=C/c1ccc(O)c(O)c1)CC(=O)/C=C/c1ccc(O)c(O)c1 | 39 µM |
| O=C(CCc1ccc(O)c(O)c1)CC(=O)CCc1ccc(O)c(O)c1 [DIDEMETHYLTETRAHYDROCURCUMIN] | 150 µM |
| COc1cc(/C=C/C(=O)CC(=O)/C=C/c2ccc(OCC=C(C)C)cc2)ccc1OCC=C(C)C | > 500 µM |
| COc1cc(CCC(=O)CC(=O)CCc2ccc(O)c(OC)c2)ccc1O [TETRAHYDROCURCUMIN] | 120 µM |
| CCCOc1ccc(/C=C/C(=O)CC(=O)/C=C/c2ccc(OCCC)c(OC)c2)cc1OC | > 500 µM |
| COc1cc(/C=C/C(=O)CC(=O)/C=C/c2ccc(OCCO)cc2)ccc1O | 46 µM |
| O=C(/C=C/CCc1ccc(O)c(O)c1)CCc1ccc(O)c(O)c1 [DEHYDROHIRSUTANONOL] | 220 µM |

The molecules below were run on Leishmania major (assay: Antileishmanial activity against Leishmania major Friedlin promastigotes after 48 hrs by alamar blue assay). Conditions: Leishmania major, Friedlin, 48 h; read-out: EC50.
Format: functional, organism-based
Procedure, shortened: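 L. major Friedlin promastigotes grown in HOMEM with 10% FBS at 25 °C. Alamar Blue fluorescence assay in 96-well plates. 3–6 independent experiments unless noted.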

| Compound | EC50 |
| --- | --- |
| CCCCCOc1ccc(CC/C=C/C(=O)CCc2ccc(OCCCCC)c(OC)c2)cc1OC | 6.6 µM |
| COc1cc(/C=C/C(=O)CC(=O)/C=C/c2ccc(OC(C)=O)cc2)ccc1OC(C)=O | > 100 µM |
| COc1cc(/C=C/C(=O)CC(=O)/C=C/c2ccc(OCCO)c(OC)c2)ccc1OCCO | 33 µM |
| COc1ccc(CCC(=O)CC(O)CCc2ccc(OC)c(OC)c2)cc1OC (stereo not drawn) | 41 µM |
| O=C(/C=C/c1ccc(O)cc1)CC(=O)/C=C/c1ccc(OC(=O)c2ccccc2)cc1 | 60 µM |
| COc1cc(CCC(=O)CC(=O)CCc2ccc(O)c(O)c2)ccc1O | 11 µM |
| COc1cc(/C=C/C(=O)CC(=O)/C=C/c2cc(OC)c(O)c([N+](=O)[O-])c2)ccc1O | 28 µM |
| O=C(/C=C/c1ccc(O)c(O)c1)CC(=O)/C=C/c1ccc(O)c(O)c1 | 26 µM |
| N=C(N)c1ccc(OCCCCCOc2ccc(C(=N)N)cc2)cc1 [PENTAMIDINE] | 3.8 µM |
| O=C(CCc1ccc(O)c(O)c1)CC(=O)CCc1ccc(O)c(O)c1 [DIDEMETHYLTETRAHYDROCURCUMIN] | > 100 µM |
| COc1cc(/C=C/C(=O)CC(=O)/C=C/c2ccc(OCC=C(C)C)cc2)ccc1OCC=C(C)C | 48 µM |
| COc1cc(CCC(=O)CC(=O)CCc2ccc(O)c(OC)c2)ccc1O [TETRAHYDROCURCUMIN] | 90 µM |
| CCCOc1ccc(/C=C/C(=O)CC(=O)/C=C/c2ccc(OCCC)c(OC)c2)cc1OC | 28 µM |
| COc1cc(/C=C/C(=O)CC(=O)/C=C/c2ccc(OCCO)cc2)ccc1O | 9.7 µM |
| COc1cc(CCC(=O)CC(=O)CCc2ccc(O)cc2)ccc1O [TETRAHYDRODEMETHOXYCURCUMIN] | > 100 µM |
| O=C(/C=C/CCc1ccc(O)c(O)c1)CCc1ccc(O)c(O)c1 [DEHYDROHIRSUTANONOL] | > 100 µM |

— ChEMBL document CHEMBL1154833, “Curcuminoid analogs with potent activity against Trypanosoma and Leishmania species” (Eur J Med Chem, 2010)
